# Measured values gathered from unrelated publications.
# Protocols differ between the studies behind these lines.
# Target: Inhibitor of nuclear factor kappa-B kinase subunit beta (IKBKB, Homo sapiens, UniProt O14920)
# Sequence (O14920 1-756, as in one of the studies): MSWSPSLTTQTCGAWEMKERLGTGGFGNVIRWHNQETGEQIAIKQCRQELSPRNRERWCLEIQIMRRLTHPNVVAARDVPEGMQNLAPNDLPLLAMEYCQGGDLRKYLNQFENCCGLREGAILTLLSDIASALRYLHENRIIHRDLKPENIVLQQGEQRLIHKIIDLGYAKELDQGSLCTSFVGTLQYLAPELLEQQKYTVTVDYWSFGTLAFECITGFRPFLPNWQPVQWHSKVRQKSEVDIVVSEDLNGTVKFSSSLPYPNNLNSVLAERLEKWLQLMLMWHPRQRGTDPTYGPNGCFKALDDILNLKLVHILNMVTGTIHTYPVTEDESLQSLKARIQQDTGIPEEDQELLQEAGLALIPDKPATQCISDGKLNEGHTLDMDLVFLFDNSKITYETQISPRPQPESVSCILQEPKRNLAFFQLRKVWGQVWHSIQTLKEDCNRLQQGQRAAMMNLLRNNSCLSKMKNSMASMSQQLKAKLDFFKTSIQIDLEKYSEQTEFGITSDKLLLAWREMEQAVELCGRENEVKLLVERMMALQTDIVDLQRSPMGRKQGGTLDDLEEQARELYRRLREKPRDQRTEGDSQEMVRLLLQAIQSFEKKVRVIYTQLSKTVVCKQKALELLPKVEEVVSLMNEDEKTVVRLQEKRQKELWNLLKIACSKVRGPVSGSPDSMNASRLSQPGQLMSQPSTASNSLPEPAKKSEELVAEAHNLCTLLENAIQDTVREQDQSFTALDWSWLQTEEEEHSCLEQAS
SMILES,observed,action,method,concentration,endpoint,result
CC(C)(C)c1nc2c(s1)c1nc(N)ncc1c1ccc(NS(=O)(=O)c3c(F)cccc3F)c(F)c12,enzyme activity,inhibitor,radiometric,1 µM,remaining activity,79%
CCCOc1ccc(OC)c(F)c1C(=O)c1ccc(C(=O)N[C@@H]2CNC[C@H]2NC(=O)c2ccc3[nH]ncc3c2)cc1,enzyme activity,inhibitor,,10 µM,remaining activity,62%
O=C(Nc1cccnn1)N1CC(C/C=C/c2cncc(Oc3ccc(C(F)(F)F)cn3)n2)C1,cell-free assay,,competition with immobilised ligand,1 µM,remaining binding,94%
CCN(CC)CCNC(=O)c1c(C)[nH]c(/C=C2\C(=O)Nc3ccc(Cl)cc32)c1C,enzyme activity,inhibitor,,0.5 µM,remaining activity,101%
CN(C)C1CCN(CC#Cc2nn(C3CCCC3)c3nc(NCc4ccccc4)ncc23)C1 (stereo not shown),enzyme activity,inhibitor,FRET,1 µM,inhibition,1%
CC/C(=N\NC(=O)NCc1cccc(O)c1)c1ccc(O)c(C)c1O,enzyme activity,inhibitor,,0.1 µM,inhibition,-0.9%
CCC(=O)N[C@@H]1CC[C@H](C(=O)N(C)c2ccc(-c3nc4ccccc4o3)cc2)C1,cell-free assay,,competition with immobilised ligand,1 µM,remaining binding,100%
CCC1(CC)NC(=O)c2c(c3ccc(Cl)c(Cl)c3n2C)C1C#N (stereo not shown),thermal stability,,DSF,10 µM,ΔTm,0.1 °C
FC(F)(F)Oc1cccc(-c2cnc3ccc(-c4ccncc4)nn23)c1,enzyme activity,inhibitor,radiometric,1 µM,activity vs control,94%
O=C1c2ccccc2-c2n[nH]c3cccc1c23,enzyme activity,inhibitor,,0.5 µM,activity vs control,75.8%
CCN(CC)CCNC(=O)c1c(C)[nH]c(/C=C2\C(=O)Nc3ccc(F)cc32)c1C,enzyme activity,inhibitor,,0.3 µM,inhibition,-1%
FC(F)c1nc2ccccc2n1-c1nc(N2CCOCC2)nc(N2CCOCC2)n1,enzyme activity,inhibitor,,10 µM,remaining activity,94%
Cc1ccc(C(=O)Nc2ccc(CN3CCN(C)CC3)c(C(F)(F)F)c2)cc1C#Cc1cnc2cccnn12,enzyme activity,inhibitor,,23.5 nM,remaining activity,37%
Cn1c(=O)n(-c2ccc(C(C)(C)C#N)cc2)c2c3cc(-c4cnc5ccccc5c4)ccc3ncc21,enzyme activity,inhibitor,,10 µM,remaining activity,92%
O=c1cc(-c2cccc3c2Sc2ccccc2S3)oc(N2CCOCC2)c1,enzyme activity,inhibitor,,0.5 µM,remaining activity,101%
COc1cc2ncnc(Nc3ccc(Oc4ccccc4)c(C)c3C)c2cc1OC,enzyme activity,inhibitor,,1 µM,inhibition,3%
O=C(Nc1cccnn1)N1CCC(=Cc2cccc(Oc3ccc(C(F)(F)F)cn3)c2)CC1,cell-free assay,,competition with immobilised ligand,1 µM,remaining binding,83%
N#CC1c2c([nH]c3c(Cl)c(Cl)ccc23)C(=O)NC12CCCCC2 (racemic),thermal stability,,DSF,10 µM,ΔTm,0.6 °C
O=C1NC(=O)c2cc(Nc3ccc(F)cc3)c(Nc3ccc(F)cc3)cc21,cell-free assay,,,0.5 µM,remaining signal,95.6%
CC1=C(C#N)[C@@H](c2ccc3[nH]nc(C)c3c2)C(C#N)=C(c2ccc(Cl)cc2)N1,cell-free assay,,competition with immobilised ligand,1 µM,remaining binding,100%
CCN1CCC2(CC1)NC(=O)c1c(c3ccc(Cl)c(Cl)c3n1C)C2C#N (racemic),thermal stability,,DSF,10 µM,ΔTm,0 °C
COc1cccc2c(NCc3ccccc3)nc(-n3c(N)nc4ccccc43)nc12,target engagement in cells,inhibitor,chemoproteomics,20 mM,inhibition,-13.4%
CNC(=O)c1cc(Oc2ccc(NC(=O)Nc3ccc(Cl)c(C(F)(F)F)c3)cc2)ccn1,enzyme activity,inhibitor,,0.3 µM,inhibition,-5%
COc1cc(/C=C/C(=O)CC(=O)/C=C/c2ccc(O)c(OC)c2)ccc1O,enzyme activity,inhibitor,,1 µM,activity vs control,69%
O=C(CSc1nc2nccnc2c(=O)n1CCc1ccccc1)Nc1nccs1,enzyme activity,inhibitor,,10 µM,inhibition,12%
NS(=O)(=O)c1cc(NC(=O)Cc2ccccc2)ccc1Oc1cccc(Cl)c1,cell-free assay,,competition with immobilised ligand,1 µM,remaining binding,91%
c1ccc(CNc2nc(N3CCOc4ccccc43)nc3c2CCCC3)cc1,target engagement in cells,inhibitor,chemoproteomics,20 mM,inhibition,-6.4%
Cc1ccc(NC(=O)c2ccc(CN3CCN(C)CC3)cc2)cc1Nc1nc(-c2cccnc2)cs1,cell-free assay,,,0.5 µM,remaining signal,97.8%
O=C(O)[C@H]1[C@H](Cn2nnc3ccccc3c2=O)CC[C@@H]1C(=O)c1ccc(OCCC2CCOCC2)cc1,cell-free assay,,competition with immobilised ligand,1 µM,remaining binding,100%
Cc1ccc(Nc2nccc(N(C)c3ccc4c(C)n(C)nc4c3)n2)cc1S(N)(=O)=O,enzyme activity,inhibitor,,0.3 µM,inhibition,3%
CN1CCC2(CC1)NC(=O)c1c(c3ccc(Cl)c(Cl)c3n1C)C2C#N (racemic),thermal stability,,DSF,10 µM,ΔTm,-0.2 °C
COc1cc(Cl)c(C(=O)N[C@@H](CN[C@H]2CC[C@@H](N)CC2)Cc2ccc(C#N)cc2)cc1-c1ccc(CN[C@H](C)c2ccc(C)cc2)o1,enzyme activity,inhibitor,,1 µM,remaining activity,88%
N#CC1(c2ccccn2)CCN(Cc2cc(C(=O)N3CCCC3)c(=O)n3ccccc23)CC1,cell-free assay,,competition with immobilised ligand,1 µM,remaining binding,99%
CCCS(=O)(=O)Nc1ccc(F)c(C(=O)c2c[nH]c3ncc(-c4ccc(Cl)cc4)cc23)c1F,enzyme activity,inhibitor,,1 µM,inhibition,< 10%
Cc1sc(C(=O)NC2COC2)cc1-n1cc(NC(=O)Nc2c(F)cccc2Cl)cn1,enzyme activity,inhibitor,,10 µM,remaining activity,86.8%
Cn1c2c(c3ccc(Cl)c(Cl)c31)C(C#N)C1(CCOCC1)NC2=O (stereo not shown),thermal stability,,DSF,10 µM,ΔTm,-0.4 °C
Nc1nc(Nc2ccccc2)sc1C(=O)c1c(F)cccc1F,enzyme activity,inhibitor,,10 µM,remaining activity,82%
COc1cc(Nc2cnc(C#N)c(O[C@H](C)CN(C)C)n2)ncc1-c1cnn(C)c1,enzyme activity,inhibitor,radiometric,10 µM,remaining activity,86%
CCS(=O)(=O)c1cc2cc(C[C@](O)(CC(C)(C)c3ccc(F)cc3C(N)=O)C(F)(F)F)[nH]c2cn1,cell-free assay,,competition with immobilised ligand,1 µM,remaining binding,91%
Cc1cnc(NC2CCOCC2)nc1-n1cnc(C(=O)NC(CN)c2cc(F)cc(Cl)c2)c1 (stereo not shown),enzyme activity,inhibitor,radiometric,1 µM,remaining activity,100%
